According to PubChem BioAssay AID463104 (Sanford-Burnham Center for Chemical Genomics, 2010):
In all, about 330,000 compounds went through this assay and about 1,100 (0.33%) were called active.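 Rule for the calls: active = versus positive control, 20 µM dose yields 30% or more activation; inactive = the rest.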 For the sample, actives were picked, then their nearest neighbours and some compounds at random.

Experiment: activators of adaptive XBP1 UPR arm, primary screen, cell-based, CHO-XBP1 luciferase reporter, luminescence, uHTS (AID 463104);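 note: 100% = tunicamycin at 10 µg/mL and 0% = DMSO only wells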
Details: IRE1-XBP1 UPR activation, at 20 µM, hits give high values, percent of tunicamycin response, DMSO as zero
Outline: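 Material: CHO cell line with stable XBP1 luciferase reporter; schedule: 16-18 h cell attachment at 37 °C, then 6 h compound exposure; signal: glow luminescence from Steady-Glo reagent; medium: serum-containing F12 medium, 10% FBS; benchmarks: tunicamycin 10 µg/mL and vehicle-only wells; read-out: percent activation relative to tunicamycin reference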

activation, active:
COC(=O)Cc1csc(/N=C/c2c(O)n(-c3cccc(C(F)(F)F)c3)c(=O)c3ccccc23)n1 46.3%
COC(=O)c1c(NC(=O)COc2ccc(Cl)cc2Cl)sc2c1CC(C)(C)NC2(C)C 74.2%
CC(=O)Nc1ccccc1Sc1ccc2c3c(cccc13)C(=O)N(c1ccc(C)cc1)C2=O 33.8%
CCC1(CC)Cc2ccccc2-c2nc(CCl)[nH]c(=O)c21 45.2%
CCCc1nc2ccccc2c(=O)n1/N=C/c1ccc(O)c(O)c1 40.8%
Cc1cccc(Nc2nc3c(S(=O)(=O)c4ccccc4)nnn3c3ccccc23)c1C 94%
O=C(Nc1ccc2nc3n(c(=O)c2c1)CCCCC3)c1ccccc1Cl 45.2%
N#CC(=C1SC=CS1)c1nc(-c2ccccc2)cs1 30.8%
O=C(NC(=S)Nc1ccc2oc(=O)ccc2c1)c1ccc(-c2cccc(Cl)c2Cl)o1 76.8%
N#Cc1ccccc1NC(=O)COc1c(Br)cc(Br)c2cccnc12 116%
O=C(C[C@H]1C/C=C\C[C@@H](NC(=O)OCC2c3ccccc3-c3ccccc32)C(=O)O[C@@H](c2ccccc2)CNC1=O)N[C@H](CO)Cc1ccccc1 100%
CSc1nc(-c2ccccc2)nc(C(Cl)Cl)n1 31.3%
COc1ccc(Nc2cc(C)nc(-n3nc(C)cc3C)n2)cc1 121%
CCOC(=O)N1CCN(C(=O)c2nn(-c3ccc(C)cc3)c(=O)c3c2c2ccccc2n3C)CC1 34.3%
COc1ccccc1N=Cc1c(O)c2ccccc2oc1=O 120%
Oc1ccc(Br)cc1/C=N/Nc1ccccn1 88.3%
C=CCN(CC=C)S(=O)(=O)c1ccc(C(=O)Nc2nc3c(s2)CCc2ccccc2-3)cc1 35.1%

activation, inactive:
c1ccc(-c2csc(N3CCc4ccccc4C3)n2)cc1 2.31%
CN(C)c1ccc(NC(=O)c2ccncc2)c2ccccc12 -0.55%
Cc1ccc(SCC(=O)NC(=O)NCc2ccco2)c(C)c1 1.4%
CCOC(=O)N1CCN(C(=O)Cn2cnc3ccccc3c2=O)CC1 -3.17%
CN(C)C(=O)CCc1ccc2c3c([nH]c2c1)[C@]1(C)[C@@H](C(=O)N2CCCCC2)C[C@H](CC(=O)NCCC2=CCCCC2)C(=O)N1CC3 -0.99%
CC(=O)N1CC(C)c2scc(C)[n+]2-c2ccccc21 (stereo not drawn) -0.83%
c1ccc2c(c1)C(=NC1CCCCC1)NC2=NC1CCCCC1 3.14%
N#Cc1ccc(Oc2ccc(C(F)(F)F)cc2NC(=O)c2ccc(F)cc2)cc1 0.22%
CCN1N=C(c2ccccc2)CCC1=O 0.24%
O=S(=O)(/N=C(/Nc1ccccn1)c1ccccc1)c1ccc(Cl)cc1 0.4%
COC(=O)Cc1csc(Nc2c(C)n(C)n(-c3ccccc3)c2=O)n1 -0.87%
c1ccc(-c2ccnc3nc(-n4cccc4)nn23)cc1 0.42%
Cc1cc(N2CCOCC2)nc2ccc(NC(=S)N3CCN(Cc4ccccc4)CC3)cc12 -2.17%
Cc1c(Br)c([N+](=O)[O-])nn1C(C)C(=O)Nc1nccs1 (stereo not drawn) -1.86%
COc1ccc(CN2C(CC(=O)Nc3cccnc3)c3ccc(C(F)(F)F)cc3S2(=O)=O)cc1 (stereo not drawn) -0.27%
COc1cc(OC)c(C(=O)OC(C)C(=O)Nc2cc(C(F)(F)F)ccc2Cl)cc1OC (stereo not drawn) 1.27%
CCCC(=O)Nc1ccc(C(=O)N/N=C/c2ccc[nH]2)cc1 -1.43%
CC(=NCc1ccc2c(c1)OCO2)C1=C(O)c2ccccc2C1=O 1.05%
COc1ccccc1C(=O)NCCC(=O)NCC(c1ccco1)N1CCCCC1 (stereo not drawn) -0.9%
Cc1ccnc2nc(C(=O)Nc3nnc(-c4ccccc4)o3)nn12 2.49%
COc1ccc(-c2ccc(CCC(=O)O)n2-c2ccc(O)cc2)cc1 -1.71%
COC(=O)c1ccc(COc2ccc(/C=N/NC(=O)C(=O)Nc3ccc(OC)cc3)cc2OC)o1 -0.77%
Cc1ccc(N2C(=O)CC(Nc3cccc4ccccc34)C2=O)cc1 (stereo not drawn) -0.83%
C=CCO/N=C(\C)c1c(O)c(C)c(-c2ccccc2)n(-c2ccccc2)c1=O -1.96%
COc1ccc(NC(=O)CN(C)C(=O)/C=C/c2cn(Cc3ccccc3)nc2-c2cccnc2)cc1 -0.51%
O=C(NC1CC1)c1ccc(-c2ccccc2)cc1 0.87%
Cc1cc(NC(=O)CSc2nnc(-c3ccco3)n2N)no1 1.89%
O=C(NCCCN1CCCCC1)c1ccc2c(c1)NC(=O)C(N1CCOCC1)S2 (stereo not drawn) -1.68%
Cc1ccc(Nc2nc(N)nc(CSc3nnc(C)s3)n2)cc1 3.11%
CCn1c(SCC(=O)NNC(=O)c2ccc(OC)cc2)nnc1C(C)C -2.62%
CCCOc1cccc(C(=O)Nc2nnn(CCC)n2)c1 0.81%
CN(Cc1ccccc1)CC(O)COc1ccc(CNCc2cc3ccccc3s2)cc1 (stereo not drawn) -0.93%
O=C(NCc1ccccc1Cl)NC(=O)c1csc([N+](=O)[O-])c1 -1.89%
CC(=O)NC(CC(=O)Nc1cccc(S(=O)(=O)N2CCCC2)c1)c1ccccc1 (stereo not drawn) -4.34%
Cc1[nH]c(=O)c(C(=O)/C=C/c2ccccc2)c2c1CCCC2 -0.32%
CCCCCC(=O)NC(=S)NNC(=O)c1ccc([N+](=O)[O-])cc1 1.01%
N#C/C(=C\c1ccc(O)c(O)c1)C(=O)NCc1ccccc1 21.5%
CNC(=S)N/N=C/c1cn(Cc2ccc(C)cc2)c2ccccc12 -0.8%
O=C(COc1ccc(Cl)cc1)Nc1ccc2oc(=O)ccc2c1 -0.7%
O=C(CNC(=O)c1cccnc1)N/N=C/c1cc(Br)c(O)c(Br)c1 -5.3%
Cc1ccc2nnn(Cc3cccc(C(C)(C)C)c3O)c2c1 -2.21%
CCCc1cc(=O)[nH]c2nnc(SCC(=O)Nc3nnc(SCC)s3)n12 -0.61%
O=C(NCC1(N2CCCCC2)CCCCC1)c1ccc(NS(=O)(=O)c2ccc(F)cc2)cc1 0.16%
Cc1ccc(OCC(=O)Nc2ccc(NC(=O)c3cccs3)cc2)c(C)c1 10.1%
COc1ccc(CNC(=O)CCC(=O)Nc2nnc(C(C)C)s2)cc1 2.87%
CN(c1ccccc1)S(=O)(=O)c1cccc(NC(=O)Cc2ccc(Cl)cc2)c1 -1.79%
CC1CCN(C(=O)COC(=O)c2cc(=O)[nH]c3ccccc23)CC1 -0.76%
COCCCNC(=O)[C@H]1N2C(=O)c3ccccc3C2SC1(C)C (stereo partly drawn) 5.98%
CCOC(=O)/C=C/c1ccc(C(F)(F)F)cc1S(=O)(=O)NC(C)(C)C 3.87%
Cc1nonc1NC(=O)CSc1nc2ccccc2cc1C#N -3.02%
Cc1c(C(=O)Nc2ccccn2)oc2ccc(Br)cc12 0.16%
COc1ccc(C(=O)OCC(=O)N2CC(=O)Nc3ccccc32)cc1Br 0.2%
Cc1cccc(NC(=O)CSC(N)=O)c1C 0.46%
Cc1ccc(C)c(NC(=O)CN(C)C(=O)c2ccc3ncsc3c2)c1 -1.06%
Cc1cc(NC(=O)CSc2nc3ccccc3n2CC(C)C)no1 -4.54%
CCOc1ccc(NS(=O)(=O)c2ccc(C(=O)NCC(c3ccccc3OC)N3CCCC3)cc2)cc1 (stereo not drawn) -3.45%
CC(C)(C)OC(=O)C[C@H]1C/C=C\C[C@@H](CC(=O)N[C@H](CO)Cc2ccccc2)C(=O)NC[C@@H](c2ccccc2)OC1=O 5.5%
Nc1nc(COC(=O)CCC(=O)c2ccc(Cl)cc2)nc(Nc2ccccc2)n1 1.72%
O=C(/C=C/c1ccc(N2CCOCC2)cc1)c1ccccc1 2.92%
CC(C)(C)n1nc(Cc2cccc3ccccc23)c(C#N)c1N 3.6%
CCc1nc(C)cn1S(=O)(=O)c1cc(OC)c(C)cc1C -2.38%
CN(CC(=O)Nc1cccc(F)c1)C(=O)C1CSC2(C)CCC(=O)N12 (stereo not drawn) 2.87%
CCC1CCCCN1S(=O)(=O)Cc1ccccc1Cl (stereo not drawn) -1.25%
CC(=O)Nc1ccc(CC#N)cc1 -1.91%
Nc1ccc(OCC(O)C[n+]2ccc(CCS(=O)(=O)[O-])cc2)cc1 (stereo not drawn) -2.33%
COc1cc(C(=O)NCC(c2ccco2)N2CCCC2)ccc1OCc1ccccc1 (stereo not drawn) -1.2%
CCOC(=O)N1CCN(CC(=O)n2c(C)c(C)c3ccccc32)CC1 1.59%
CC1(C)Cc2ccccc2-c2[nH]c(=S)[nH]c(=O)c21 -3.14%
Cc1noc(C)c1S(=O)(=O)Nc1cc(C(F)(F)F)ccc1N1CCOCC1 -0.99%
CC(Cc1cccs1)N(Cc1ccc(Cl)cc1)C(=O)c1ccncc1 (stereo not drawn) -2.77%
Cc1ccc(CN2CCN(/N=C/c3cccnc3)CC2)c(C)c1 1.33%
